Measurements taken from ChEMBL document CHEMBL5724801, “EUbOPEN Chemogenomics Library - Multiplex” (2024).
Several values for one entry are separate records, joined by “and”; a condition that tells them apart may be missing. Equal values may be shown once.

System: HEK-293T
Experiment: Multiplex assay against HEK293T
Assay type: toxicity, cell-based
Details: human
In short: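 Four dyes were applied at seeding to live cells: Hoechst33342, BioTracker Green Microtubule Cytoskeleton Dye, MitoTracker Red and Annexin V Alexa Fluor 680. Imaging after compound addition used a CQ1 microscope at 37°C and 5% CO2. CellPathfinder machine-learning gating then sorted cells into Hoechst high-intensity objects or normal cells, normal cells into healthy, pyknosed or fragmented nuclei, and pyknosed cells into mitotic or apoptotic, with tubulin, mitochondrial-mass and membrane-permeability phenotypes given as per cents of healthy-nucleus cells.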

[1] = 12 h, 1 µM, compound concentration 1 uM
[2] = 12 h, 10 µM, compound concentration 10 uM
[3] = 24 h, 1 µM, compound concentration 1 uM
[4] = 24 h, 10 µM, compound concentration 10 uM
[5] = 48 h, 1 µM, compound concentration 1 uM
[6] = 48 h, 10 µM, compound concentration 10 uM

With `CN(C)CCOc1ccc(/C(=C(/CCCO)c2ccccc2)c2ccc(O)cc2)cc1` the “Population Apoptotic (%)” value [1] was 11.33% and 11.76%, the “Population Fragmented Nuclei (%)” value [1] was 1.07% and 2.99% and the “Population Hoechst High Intensity Objects (%)” value [1] was 0%. For the same compound, the “Population Membrane Permeable-Phenotype (%)” value [1] was 0.91% and 0%, the “Population Mitochondria Different-Phenotype (%)” value [1] was 37.73% and 15.38% and the “Population Mitotic Cells (%)” value [1] was 88.67% and 88.24%. The “Population Normal (%)” value [1] was 100%, the “Population Pyknosed Nuclei (%)” value [1] was 40.11% and 81.44% and the “Total Cell Count” value [1] was 374 and 167. The “Population Apoptotic (%)” value [2] was 12.57% and 17.97%, the “Population Fragmented Nuclei (%)” value [2] was 0.31% and 2.14% and the “Population Hoechst High Intensity Objects (%)” value [2] was 0%. For the same compound, the “Population Membrane Permeable-Phenotype (%)” value [2] was 0%, the “Population Mitochondria Different-Phenotype (%)” value [2] was 37.01% and 22.22% and the “Population Mitotic Cells (%)” value [2] was 87.43% and 82.03%. The “Population Normal (%)” value [2] was 100%, the “Population Pyknosed Nuclei (%)” value [2] was 59.87% and 91.43% and the “Population Tubulin-Different-Phenotype (%)” value [2] was 44.09% and 66.67%. For the same compound, the “Total Cell Count” value [2] was 319 and 140, the “Population Apoptotic (%)” value [3] was 20.61% and 15.97% and the “Population Fragmented Nuclei (%)” value [3] was 0.56% and 3.01%. For the same compound, the “Population Healthy Nuclei (%)” value [3] was 68.54% and 25.3%, the “Population Hoechst High Intensity Objects (%)” value [3] was 0.37% and 0% and the “Population Membrane Permeable-Phenotype (%)” value [3] was 1.09% and 2.38%. For the same compound, the “Population Mitochondria Different-Phenotype (%)” value [3] was 18.85% and 28.57%, the “Population Mitotic Cells (%)” value [3] was 79.39% and 84.03% and the “Population Normal (%)” value [3] was 99.63% and 100%. The “Population Pyknosed Nuclei (%)” value [3] was 30.9% and 71.69%, the “Population Tubulin-Different-Phenotype (%)” value [3] was 22.68% and 21.43% and the “Population Apoptotic (%)” value [4] was 44.56% and 45.71%. For the same compound, the “Population Fragmented Nuclei (%)” value [4] was 1.1% and 3.91%, the “Population Hoechst High Intensity Objects (%)” value [4] was 0% and the “Population Membrane Permeable-Phenotype (%)” value [4] was 1.19% and 5.56%. The “Population Mitochondria Different-Phenotype (%)” value [4] was 45.83% and 33.33%, the “Population Mitotic Cells (%)” value [4] was 55.44% and 54.29% and the “Population Normal (%)” value [4] was 100%. For the same compound, the “Population Pyknosed Nuclei (%)” value [4] was 52.88% and 82.03%, the “Population Tubulin-Different-Phenotype (%)” value [4] was 79.76% and 72.22% and the “Total Cell Count” value [4] was 365 and 128. The “Population Apoptotic (%)” value [5] was 11.64% and 29.47%, the “Population Fragmented Nuclei (%)” value [5] was 1.39% and 0.98% and the “Population Healthy Nuclei (%)” value [5] was 85.94% and 52.45%. For the same compound, the “Population Hoechst High Intensity Objects (%)” value [5] was 0.26% and 0%, the “Population Membrane Permeable-Phenotype (%)” value [5] was 6.57% and 1.87% and the “Population Mitochondria Different-Phenotype (%)” value [5] was 21.52% and 41.12%. The “Population Mitotic Cells (%)” value [5] was 88.36% and 70.53%, the “Population Normal (%)” value [5] was 99.74% and 100% and the “Population Apoptotic (%)” value [6] was 39.36% and 66.67%. The “Population Fragmented Nuclei (%)” value [6] was 0.98% and 2.22%, the “Population Hoechst High Intensity Objects (%)” value [6] was 1.92% and 1.46% and the “Population Membrane Permeable-Phenotype (%)” value [6] was 1.57% and 0%. For the same compound, the “Population Mitochondria Different-Phenotype (%)” value [6] was 81.82% and 77.78%, the “Population Mitotic Cells (%)” value [6] was 60.64% and 33.33% and the “Population Normal (%)” value [6] was 98.08% and 98.54%. The “Population Pyknosed Nuclei (%)” value [6] was 36.72% and 77.78%.
With `COc1ccc(-n2c(C)c([N+](=O)[O-])c3ccc(O)cc32)cc1` the “Population Apoptotic (%)” value [1] was 6.21% and 10.43%, the “Population Fragmented Nuclei (%)” value [1] was 1.16% and 7.69% and the “Population Hoechst High Intensity Objects (%)” value [1] was 0%. The “Population Membrane Permeable-Phenotype (%)” value [1] was 1.02% and 0%, the “Population Mitochondria Different-Phenotype (%)” value [1] was 36.04% and 17.65% and the “Population Mitotic Cells (%)” value [1] was 93.79% and 89.57%. For the same compound, the “Population Normal (%)” value [1] was 100%, the “Population Pyknosed Nuclei (%)” value [1] was 41.91% and 80.42% and the “Total Cell Count” value [1] was 346 and 143. The “Population Apoptotic (%)” value [2] was 9.49% and 17.86%, the “Population Fragmented Nuclei (%)” value [2] was 2.91% and 1.47% and the “Population Hoechst High Intensity Objects (%)” value [2] was 0.24% and 0.73%. For the same compound, the “Population Membrane Permeable-Phenotype (%)” value [2] was 0.41% and 0%, the “Population Mitochondria Different-Phenotype (%)” value [2] was 38.27% and 18.18% and the “Population Mitotic Cells (%)” value [2] was 90.51% and 82.14%. For the same compound, the “Population Normal (%)” value [2] was 99.76% and 99.27%, the “Population Pyknosed Nuclei (%)” value [2] was 38.26% and 82.35% and the “Population Apoptotic (%)” value [3] was 11.43% and 19%. For the same compound, the “Population Fragmented Nuclei (%)” value [3] was 1.47% and 4.73%, the “Population Healthy Nuclei (%)” value [3] was 72.84% and 27.7% and the “Population Hoechst High Intensity Objects (%)” value [3] was 0%. For the same compound, the “Population Membrane Permeable-Phenotype (%)” value [3] was 0.76% and 2.44%, the “Population Mitochondria Different-Phenotype (%)” value [3] was 19.9% and 19.51% and the “Population Mitotic Cells (%)” value [3] was 88.57% and 81%. For the same compound, the “Population Normal (%)” value [3] was 100%, the “Population Pyknosed Nuclei (%)” value [3] was 25.69% and 67.57% and the “Population Apoptotic (%)” value [4] was 20% and 19.35%. The “Population Fragmented Nuclei (%)” value [4] was 2.53% and 2.65%, the “Population Healthy Nuclei (%)” value [4] was 71.03% and 35.76% and the “Population Hoechst High Intensity Objects (%)” value [4] was 0% and 0.66%. For the same compound, the “Population Membrane Permeable-Phenotype (%)” value [4] was 0.97% and 1.85%, the “Population Mitochondria Different-Phenotype (%)” value [4] was 27.18% and 12.96% and the “Population Mitotic Cells (%)” value [4] was 80% and 80.65%. The “Population Normal (%)” value [4] was 100% and 99.34%, the “Population Pyknosed Nuclei (%)” value [4] was 26.44% and 61.59% and the “Population Tubulin-Different-Phenotype (%)” value [4] was 27.51% and 11.11%. For the same compound, the “Total Cell Count” value [4] was 435 and 152, the “Population Apoptotic (%)” value [5] was 9.35% and 22.41% and the “Population Fragmented Nuclei (%)” value [5] was 2.61% and 2.72%. The “Population Healthy Nuclei (%)” value [5] was 87.04% and 65.76%, the “Population Hoechst High Intensity Objects (%)” value [5] was 0.1% and 0% and the “Population Membrane Permeable-Phenotype (%)” value [5] was 3.78% and 1.65%. For the same compound, the “Population Mitochondria Different-Phenotype (%)” value [5] was 21% and 23.97%, the “Population Mitotic Cells (%)” value [5] was 90.65% and 77.59% and the “Population Normal (%)” value [5] was 99.9% and 100%. For the same compound, the “Population Apoptotic (%)” value [6] was 17.07% and 21.57%, the “Population Fragmented Nuclei (%)” value [6] was 3.71% and 2.48% and the “Population Healthy Nuclei (%)” value [6] was 84.59% and 65.84%. The “Population Hoechst High Intensity Objects (%)” value [6] was 0.14% and 0%, the “Population Membrane Permeable-Phenotype (%)” value [6] was 5.23% and 1.89% and the “Population Mitochondria Different-Phenotype (%)” value [6] was 33.9% and 25.47%. The “Population Mitotic Cells (%)” value [6] was 82.93% and 78.43%, the “Population Normal (%)” value [6] was 99.86% and 100% and the “Population Pyknosed Nuclei (%)” value [6] was 11.7% and 31.68%.
`CN(C)Cc1cccc(NC(=C2C(=O)Nc3cc(C(N)=O)ccc32)c2ccccc2)c1` was tested, and the “Population Apoptotic (%)” value [1] was 11.04% and 8.47%, the “Population Fragmented Nuclei (%)” value [1] was 2.49% and 2.04% and the “Population Hoechst High Intensity Objects (%)” value [1] was 0.28% and 0%. For the same compound, the “Population Membrane Permeable-Phenotype (%)” value [1] was 0.51% and 7.69%, the “Population Mitochondria Different-Phenotype (%)” value [1] was 22.73% and 15.38% and the “Population Mitotic Cells (%)” value [1] was 88.96% and 91.53%. For the same compound, the “Population Normal (%)” value [1] was 99.72% and 100%, the “Population Pyknosed Nuclei (%)” value [1] was 42.66% and 80.27% and the “Total Cell Count” value [1] was 362 and 147. The “Population Apoptotic (%)” value [2] was 15.53% and 28.8%, the “Population Fragmented Nuclei (%)” value [2] was 3.04% and 4.44% and the “Population Healthy Nuclei (%)” value [2] was 56.2% and 26.11%. The “Population Hoechst High Intensity Objects (%)” value [2] was 0.25% and 0%, the “Population Membrane Permeable-Phenotype (%)” value [2] was 0.45% and 2.13% and the “Population Mitochondria Different-Phenotype (%)” value [2] was 20.72% and 17.02%. The “Population Mitotic Cells (%)” value [2] was 84.47% and 71.2%, the “Population Normal (%)” value [2] was 99.75% and 100% and the “Population Pyknosed Nuclei (%)” value [2] was 40.76% and 69.44%. For the same compound, the “Population Tubulin-Different-Phenotype (%)” value [2] was 14.86% and 40.43%, the “Total Cell Count” value [2] was 396 and 180 and the “Population Apoptotic (%)” value [3] was 13.33% and 15.56%. For the same compound, the “Population Fragmented Nuclei (%)” value [3] was 0.9% and 4.61%, the “Population Healthy Nuclei (%)” value [3] was 77.6% and 36.18% and the “Population Hoechst High Intensity Objects (%)” value [3] was 0.18% and 0.65%. The “Population Membrane Permeable-Phenotype (%)” value [3] was 1.39% and 1.82%, the “Population Mitochondria Different-Phenotype (%)” value [3] was 9.47% and 14.55% and the “Population Mitotic Cells (%)” value [3] was 86.67% and 84.44%. The “Population Normal (%)” value [3] was 99.82% and 99.35%, the “Population Pyknosed Nuclei (%)” value [3] was 21.51% and 59.21% and the “Population Tubulin-Different-Phenotype (%)” value [3] was 13.16% and 7.27%. The “Population Apoptotic (%)” value [4] was 26.06% and 39.09%, the “Population Fragmented Nuclei (%)” value [4] was 1.76% and 3.57% and the “Population Healthy Nuclei (%)” value [4] was 66.02% and 40.31%. The “Population Hoechst High Intensity Objects (%)” value [4] was 0.19% and 0%, the “Population Membrane Permeable-Phenotype (%)” value [4] was 0.89% and 0% and the “Population Mitochondria Different-Phenotype (%)” value [4] was 22.78% and 25.32%. The “Population Mitotic Cells (%)” value [4] was 73.94% and 60.91%, the “Population Normal (%)” value [4] was 99.81% and 100% and the “Population Pyknosed Nuclei (%)” value [4] was 32.23% and 56.12%. The “Population Tubulin-Different-Phenotype (%)” value [4] was 32.25% and 18.99%, the “Total Cell Count” value [4] was 513 and 196 and the “Population Apoptotic (%)” value [5] was 10.07% and 19.05%. The “Population Fragmented Nuclei (%)” value [5] was 1.84% and 0.58%, the “Population Healthy Nuclei (%)” value [5] was 85.36% and 62.57% and the “Population Hoechst High Intensity Objects (%)” value [5] was 0%. For the same compound, the “Population Membrane Permeable-Phenotype (%)” value [5] was 5.39% and 0.93%, the “Population Mitochondria Different-Phenotype (%)” value [5] was 17.15% and 29.91% and the “Population Mitotic Cells (%)” value [5] was 89.93% and 80.95%. The “Population Normal (%)” value [5] was 100%, the “Population Pyknosed Nuclei (%)” value [5] was 12.8% and 36.84% and the “Population Apoptotic (%)” value [6] was 19.7% and 35.71%. The “Population Fragmented Nuclei (%)” value [6] was 2.75% and 2.37%, the “Population Healthy Nuclei (%)” value [6] was 80.73% and 58.89% and the “Population Hoechst High Intensity Objects (%)” value [6] was 0.12% and 0.39%. For the same compound, the “Population Membrane Permeable-Phenotype (%)” value [6] was 4.19% and 2.01%, the “Population Mitochondria Different-Phenotype (%)” value [6] was 43.1% and 38.26% and the “Population Mitotic Cells (%)” value [6] was 80.3% and 64.29%. For the same compound, the “Population Normal (%)” value [6] was 99.88% and 99.61% and the “Population Pyknosed Nuclei (%)” value [6] was 16.52% and 38.74%.
